Experimental data as given in ChEMBL document CHEMBL1137812, “Leishmanicidal and antiplasmodial activity of constituents of Smirnowia iranica” (J Nat Prod, 2002).

How the values were obtained:
[1] = tested on: Plasmodium falciparum; assay: Antiplasmodial activity against chloroquine-sensitive Plasmodium falciparum 3D7 after 48 hrs as reduced [3H]phenylalanine uptake
[2] = tested on: Leishmania donovani; assay: Antileishmanial activity against Leishmania donovani LV9 amastigotes infected in mouse RAW 264.7 cells after 72 hrs by MTT assay; assay type: functional, organism-based
Method in brief: (§1)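 RAW 264.7 macrophages infected in vitro with stationary-phase promastigotes, seeded at 1 × 10^5 cells per well in RPMI with 10% fetal calf serum and held 24 h at 37 °C for amastigote transformation. Compounds added, duplicate wells, 72 h at 37 °C. Cells lysed with 0.008% SDS, then post-lysis medium added and plates held 3-4 days at 25 °C. Recovered promastigotes quantified by MTT.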

[3] = tested on: Leishmania infantum; assay: Antileishmanial activity against Leishmania infantum D.SCH promastigotes after 96 hrs by MTT assay; assay type: functional, organism-based
Method in brief: (§2)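 Promastigotes recovered from liquid-nitrogen cryopreservation were exposed to compounds for 96 h. Parasite viability was read by MTT.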

[4] = tested on: Leishmania donovani; assay: Antileishmanial activity against Leishmania donovani LV9 promastigotes after 96 hrs by MTT assay; assay type: functional, organism-based; conditions: LV9, 96 h
Method in brief: as §2

[5] = tested on: RAW264.7; assay: Cytotoxicity against mouse macrophage RAW264.7 cells after 48 hrs by MTT assay; assay type: cell-based; conditions: RAW264.7, 48 h
Method in brief: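 Noninfected RAW 264.7 cells were run in parallel with the intracellular amastigote assay and exposed to compounds for 48 h. Viable cells were quantified by MTT.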

[6] = tested on: Leishmania infantum; assay: Antileishmanial activity against Leishmania infantum D.SCH amastigotes infected in mouse RAW 264.7 cells after 72 hrs by MTT assay; assay type: functional, organism-based
Method in brief: as §1

[7] = tested on: Leishmania major; assay: Antileishmanial activity against Leishmania major LV39 promastigotes after 96 hrs by MTT assay; assay type: functional, organism-based; conditions: LV39, 96 h
Method in brief: as §2

[8] = Toxicity in human erythrocytes assessed as morphological changes up to 67 uM after 48 hrs by Giemsa staining; assay type: cell-based; conditions: erythrocyte
[9] = Toxicity in human erythrocytes assessed as morphological changes at IC50 after 48 hrs by Giemsa staining; assay type: cell-based; conditions: erythrocyte
[10] = Toxicity in human erythrocytes assessed as formation of echinocytes and ghost cells at 130 to 300 uM after 48 hrs by Giemsa staining; assay type: cell-based; conditions: erythrocyte

Compound	IC50 [1] [µM]	IC50 [2] [µM]	IC50 [3] [µM]	IC50 [4] [µM]	IC50 [5] [µM]	IC50 [6] [µM]	IC50 [7] [µM]	Activity [8]	Activity [9]	Activity [10]
C/C=C/C1=C(OC)C(=O)C(OC)=C(OC)C1=O	> 200	> 800	74	97	256	> 800	72	–	–	–
C/C=C/c1cc(O)c(OC)c(OC)c1	> 200	> 800	267	395	281	> 800	372	–	–	–
C/C=C/c1cc(OC)c(OC)c(O)c1OC	> 200	589	198	232	125	> 800	387	–	–	–
COc1ccc([C@@H]2COc3c(ccc(O)c3CC=C(C)C)C2)c(OC)c1O	10.3	99	9.2	6.9	218	109	7.9	Non-toxic	–	–
C[C@@H]1[C@H](O)[C@@H](C)/C=C/C=C/C=C/C=C/C=C/C=C/C=C/[C@H](O[C@@H]2O[C@H](C)[C@@H](O)[C@H](N)[C@@H]2O)C[C@@H]2O[C@](O)(C[C@@H](O)C[C@@H](O)[C@H](O)CC[C@@H](O)C[C@@H](O)CC(=O)O[C@H]1C)C[C@H](O)[C@H]2C(=O)O [AMPHOTERICIN B]	–	0.04	0.02	–	–	0.04	0.03	–	–	–
COc1ccc([C@@H]2COc3c(ccc4c3C=CC(C)(C)O4)C2)c(OC)c1O [GLYASPERIN H]	33.3	77	14.2	25.3	172	89	23.7	–	Non-toxic	Toxic
COc1ccc([C@@H]2COc3c(ccc4occc34)C2)c(OC)c1O [SMIRANICIN]	57.6	112	11.3	22.9	193	81	17.4	–	Non-toxic	Toxic
